# In the library only some 2.8% were active in any assay of this set; here they are far more common.
# DENV2 CPE rescue – DENV2-induced cell death inhibition; DENV2-infected cells, cytopathic effect rescue, plate reader; CPE inhibition, % at 9.99 µM; actives 1.7% (n = 350,000); AID 651640; in the data active means CPE inhibition above about 20%, passing the limit was not always enough; inconclusive means no clear call, values can overlap the other calls; tested in BHK-21 cells;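 further: 0% = median of neutral control wells and 100% = median of positive control wells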
# E-selectin induc – induces E-selectin expression in human endothelial cells | HUVEC E-selectin immunofluorescence imaging; normalized: neutral wells 0, TNF-alpha wells 100 | activation, % at 7.58 µM | actives 0.37% (n = 260,000);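 active means mean E-selectin-positive cell signal at least 10% of the positive control, reached in at least 60% of replicates, without over 20% cell loss; inconclusive means no rule given, readout overlaps actives, possibly toxicity-flagged; inactive means the rest, including those meeting only one limit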
#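 Assay system: HUVEC, human umbilical vein endothelial cells / Amount: 3,000 HUVEC/well / Controls: TNF-alpha positive control, DMSO neutral control / Compound dosing: single concentration / Medium: EGM-2 over gelatin coat / Evaluation: percent E-selectin-positive cells / Signal: immunofluorescence imaging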
# SIRT5 block – inhibitors of human sirtuin-5 desuccinylase; Q9NXA8; Purified SirT5, succinyl-peptide AMC, trypsin-coupled fluorescence; inhibition, % at 15 µM; actives 1.1% (n = 330,000); AID 652115; in the data active means inhibition above about 15%; inconclusive means no clear call, values can overlap the other calls
# Target sequence (Q9NXA8 whole entry, looked up): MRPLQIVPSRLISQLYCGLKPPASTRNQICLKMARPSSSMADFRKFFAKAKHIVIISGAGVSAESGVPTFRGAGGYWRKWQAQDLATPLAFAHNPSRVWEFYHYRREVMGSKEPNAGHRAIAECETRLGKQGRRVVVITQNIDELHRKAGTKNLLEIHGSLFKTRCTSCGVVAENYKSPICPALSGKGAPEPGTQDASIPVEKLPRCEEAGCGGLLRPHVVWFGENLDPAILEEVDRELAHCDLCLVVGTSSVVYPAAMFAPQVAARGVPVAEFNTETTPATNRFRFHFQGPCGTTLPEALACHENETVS
# * hit, by the source's call; ? = inconclusive; nt = no result given; ! = repeats disagree.
SMILES,DENV2 CPE rescue,E-selectin induc,SIRT5 block
CC(C)Cc1ccc(C(C)C(=O)Nc2ccc(O)cc2)cc1 (stereo unspecified),0.4,0.1,0.3
O=C(c1ccccn1)N1CC(=O)N2[C@@H](CO)[C@H](c3ccc(C#Cc4ccccc4)cc3)[C@@H]2C1,7.5,-0.2,-2.8
COc1cccc(-c2cnc3c(c2)C(=O)N([C@H](C)CO)C[C@@H](C)[C@H](CN(C)Cc2ccc(C(=O)O)cc2)O3)c1,1.8,0.0,-8.4
COc1ccc2c3c([nH]c2c1)[C@@H](CO)N(C(=O)C1CCCC1)CC31CN(C)C1,4.7,0.0,nt
C[C@H](CO)N1C[C@H](C)[C@H](CN(C)S(=O)(=O)c2ccc(F)cc2)OCCCC[C@H](C)Oc2ccc(NC(=O)c3ccccc3)cc2C1=O,28.3*,0.0,8.1
CC(C)CC#Cc1ccc2c(c1)O[C@H](CN(C)C(=O)c1ccccc1)[C@H](C)CN([C@H](C)CO)S2(=O)=O,-11.2,0.1,15.2*
C[C@@H]1CN([C@@H](C)CO)C(=O)c2cccc(NS(=O)(=O)c3ccc(F)cc3)c2O[C@@H]1CN(C)C(=O)Nc1ccc2c(c1)OCO2,-6.8,1.5,-3.6
O=C(CN1CCOCC1)N[C@H]1CC[C@@H](CCNC(=O)C2CCCCC2)O[C@@H]1CO,-8.5,-0.1,-0.6
C[C@@H]1CCCCO[C@H](CN(C)C(=O)C2CCCCC2)[C@@H](C)CN([C@@H](C)CO)C(=O)c2cc(NC(=O)CCCN(C)C)ccc2O1,-1.7,0.2,nt
C[C@@H]1CN([C@H](C)CO)C(=O)c2cccc(NC(=O)Nc3ccc4c(c3)OCO4)c2O[C@H]1CN(C)Cc1ccc(-c2ccccc2)cc1,-2.7,20.0,-0.1
C[C@H]1CN([C@@H](C)CO)S(=O)(=O)c2ccc(C3=CCCCC3)cc2O[C@@H]1CN(C)Cc1ccncc1,18.3,0.4,6.4
CN1c2ccc(-c3cccc(C#N)c3)cc2[C@@H]2[C@@H](CCN2S(=O)(=O)c2cccc(F)c2)[C@@H]1CO,72.7*,0.5,nt
CO[C@H]1CN(C)C(=O)c2ccc(NS(=O)(=O)c3ccccc3)cc2OC[C@H](C)N(C)C[C@@H]1C,-7.4,0.0,-2.8
COc1ccc(-c2ccc3n(c2=O)C[C@H]2[C@H](CO)[C@@H](C(=O)NCCN4CCCCC4)N(C)[C@@H]32)cc1,33.5*,-0.2,-27.8
O=C(Nc1cc(F)ccc1F)N[C@@H]1CC[C@H](CCn2cc(C3CCCC3)nn2)O[C@@H]1CO,-1.7,0.1,4.3
C/C=C/c1cnc2c(c1)C(=O)N([C@@H](C)CO)C[C@H](C)[C@@H](CN(C)C(=O)Nc1ccc(F)cc1)O2,-4.8,1.8,16.2*
C[C@H](CO)N1C[C@H](C)[C@@H](CN(C)Cc2ccccc2)Oc2c(NC(=O)c3ccc(-c4nccs4)cc3)cccc2C1=O,-0.9,0.0,5.3
C[C@H]1CN([C@@H](C)CO)C(=O)Cc2cc(NC(=O)Cc3ccccc3)ccc2O[C@H]1CN(C)Cc1ccc(Oc2ccccc2)cc1,-2.3,5.6,17.0*
CC(C)NC(=O)Nc1ccc2c(c1)CC(=O)N([C@@H](C)CO)C[C@@H](C)[C@H](CN(C)Cc1ccc(-c3ccccc3)cc1)O2,29.7*,nt,2.4
CCN(CC)C(=O)[C@H]1CC(CC(=O)NC/C=C(\C)CCC=C(C)C)C(=O)N2CCc3c([nH]c4ccc(OC)cc34)[C@]12C (stereo partly specified),40.4*,-1.9,-1.6
CCOc1cccc(=O)c2c(C)n(-c3ccc(C(=O)O)cc3)c(C)c12,nt,-2.5,29.0*
C[C@H]1CN([C@@H](C)CO)C(=O)c2c(c3ccccc3n2C)-c2ccccc2CO[C@@H]1CN(C)C(=O)C1CC1,3.5,0.1,-1.5
Cn1nnnc1SCC(=O)Nc1ccc(Oc2ccc(Cl)cc2)cc1,-7.2,nt,-9.9
N#C[C@@H]1[C@@H](c2ccc(-c3ccncc3)cc2)[C@@H](CO)N1C(=O)C1CCC1,-13.9,0.8,0.8
COc1ccc([C@H]2/C=C\CN(C(=O)CC(C)(C)C)[C@@H](C)C(=O)N2Cc2ccc(F)cc2)cc1,-9.2,0.2,nt
SMILES,DENV2 CPE rescue,E-selectin induc,SIRT5 block
C[C@H]1CN([C@@H](C)CO)C(=O)c2cc(NS(=O)(=O)c3cccs3)ccc2O[C@H]1CN(C)S(=O)(=O)c1cccs1,nt,0.0,nt
COc1ccccc1NC(=O)C(C)OC(=O)C1CCN(S(=O)(=O)c2ccccc2C(F)(F)F)CC1 (stereo unspecified),54.1*,nt,-3.0
CO[C@H]1CN(C)C(=O)c2cc(NC(=O)Nc3cc(Cl)cc(Cl)c3)ccc2OC[C@@H](C)NC[C@H]1C,nt,0.1,103.0*
CCCN1[C@H](C(=O)N(C)C)[C@@H](CO)[C@@H]2Cn3c(ccc(-c4ccccc4)c3=O)[C@@H]21,5.7,-0.5,-1.8
C[C@@H]1CN([C@@H](C)CO)C(=O)c2cccc(NC(=O)c3ccc(-c4nccs4)cc3)c2O[C@@H]1CN(C)Cc1ccc(C(=O)O)cc1,-2.2,0.7,0.6
C[C@H](CO)N1C[C@H](C)[C@@H](CN(C)C(=O)Cc2ccccc2)OCCCC[C@H](C)Oc2ccc(NC(=O)CCC(F)(F)F)cc2C1=O,-4.3,nt,nt
Cc1ccc(NC2Sc3ccccc3NC2=O)cc1 (stereo unspecified),-3.7,nt,-5.5
CC1(C(=O)NCc2cccc(C(F)(F)F)c2)CCN1Cc1cc2ccccc2o1 (stereo unspecified),55.6*,-0.9,-20.6
C[C@H](CO)N1C[C@H](C)[C@H](CN(C)S(C)(=O)=O)Oc2ccc(NC(=O)Nc3ccccc3)cc2C1=O,-0.9,-0.7,0.6
COc1ccccc1-c1ccc2n(c1=O)C[C@@H]1[C@@H](CO)[C@H](C(=O)N[C@H](C)c3ccccc3)[C@H]2N1C,2.2,-0.3,-6.0
O=C(C1CCCCC1)N1C[C@H](n2cc(-c3ccc(F)cc3)nn2)[C@@H](O)C[C@@H]1c1ccccc1,15.4,-0.1,2.2
COc1cccc(-c2ccc3c(c2)[C@@H]2[C@@H](CCN2C(=O)c2ccc(F)cc2)[C@H](CO)N3C)c1,23.9*,-0.6,nt
Cc1cc(NCc2ccccn2)n2nc(C)c(-c3ccc(Cl)cc3)c2n1,-11.6,47.1*,nt
COc1ccc(NC(=O)CCSc2nnnn2C)cc1,-8.3,0.0,17.8*
O=C(CN1CCOCC1)NCC[C@@H]1CC[C@H](NC(=O)Cc2ccccn2)[C@@H](CO)O1,22.6*,-0.1,0.2
O=C(NCc1ccc(F)cc1)[C@H]1[C@H](CO)[C@H]2Cn3c(cccc3=O)[C@H]2N1Cc1ccccn1,4.4,0.2,3.0
C/C=C/c1ccc([C@@H]2[C@@H](CO)N(C(=O)C3CC3)[C@H]2CN(C)C(=O)C2CC2)cc1,?,15.3,nt
COc1ccc(NC(=O)N(C)C[C@@H]2Oc3ncc(C#CCN(C)C)cc3C(=O)N([C@@H](C)CO)C[C@@H]2C)cc1,4.3,0.3,-4.1
CCCNC(=O)C[C@H]1CC[C@H]2[C@@H](COC[C@@H](O)CN2Cc2ccccc2F)O1,-4.2,-0.1,3.6
O=C(C[C@H]1CC[C@H](NC(=O)Nc2ccc(C(F)(F)F)cc2)[C@H](CO)O1)NCc1ccccn1,-3.3,0.1,0.3
COc1ccc(CNC(=O)C[C@H]2C=C[C@H](NC(=O)c3ccc4c(c3)OCO4)[C@@H](CO)O2)cc1,-0.5,-0.3,-0.8
O=C(Cc1ccccc1)N[C@H]1C=C[C@@H](CC(=O)N2CCCCC2)O[C@@H]1CO,-3.5,-0.3,2.5
O=C1C(Nc2ccc(O)cc2)=C/C(=N/S(=O)(=O)c2cccs2)c2ccccc21,0.0,nt,-3.8

# Assay outcomes: PubChem, Broad Institute
